From ChEMBL document CHEMBL1150864, “Antimalarial compounds from Rhaphidophora decursiva” (J Nat Prod, 2001)
Converted amounts (≈) assume the structure as drawn.

Experiments:
[1] = test system: Plasmodium falciparum; assay: Antiplasmodial activity against chloroquine-sensitive Plasmodium falciparum D6 by [3H]hypoxanthine uptake; type: functional, organism-based
Summary of the method: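 P. falciparum D6 kept in type A+ human erythrocytes (RPMI-1640, NaHCO3, HEPES, hypoxanthine, 10% Albumax II) under 5% O2/5% CO2/90% N2 at 37 °C. Plated at 0.5-1% parasitemia, 1% hematocrit with serial dilutions from 4 mg/mL stock, triplicate; 24 h, then 0.5 μCi [3H]hypoxanthine for 18 h more. Scintillation counting; IC50 by nonlinear regression versus zero-drug controls.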

[2] = test system: Plasmodium falciparum; assay: Antiplasmodial activity against chloroquine-resistant Plasmodium falciparum W2 by [3H]hypoxanthine uptake; type: functional, organism-based
Summary of the method: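 P. falciparum W2 grown in type A+ human erythrocytes in RPMI-1640 with NaHCO3, HEPES, hypoxanthine and 10% Albumax II, 5% O2/5% CO2/90% N2, 37 °C. Samples from 4 mg/mL stock tested in triplicate at 0.5-1% parasitemia, 1% hematocrit. After 24 h, 0.5 μCi [3H]hypoxanthine added for 18 h more; IC50 by nonlinear regression, zero-drug controls as 100%.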

[3] = Cytotoxicity against human KB cells after 72 hrs; type: cell-based; conditions: read-out: ED50
[4] = Selectivity index, ratio of ED50 for human KB cells to IC50 for chloroquine-sensitive Plasmodium falciparum D6; type: functional
[5] = Selectivity index, ratio of ED50 for human KB cells to IC50 for chloroquine-resistant Plasmodium falciparum W2; type: functional

IC50 ([1]; D6, 42 h) [µg/mL] | SMILES | IC50 [2] [µg/mL] | CC50 at 72 h [3] [µg/mL] | Selectivity Index [4] | Selectivity Index [5] | IC50 ([1]; D6) [µg/mL]
> 10 | COc1cc([C@@H]2OC[C@H]3[C@@H]2CO[C@H]3c2ccc(O)c(OC)c2)ccc1O [(-)-PINORESINOL] | – | – | – | – | –
– | C=C[C@H]1CN2CC[C@H]1C[C@H]2[C@H](O)c1ccnc2ccc(OC)cc12 [QUININE] | 0.041 (≈ 0.126 µM) | > 20 | >2000 | >490 | 0.009 (≈ 0.0277 µM)
> 10 | COc1cc([C@H]2OC[C@H]3[C@@H]2CO[C@@H]3c2cc(OC)c(O)c(OC)c2)ccc1O | – | – | – | – | –
> 10 | CCCCNC(=O)c1ccccc1 | – | – | – | – | –
– | C[C@@H]1CC[C@H]2[C@@H](C)C(=O)O[C@@H]3O[C@@]4(C)CC[C@@H]1[C@]32OO4 [ARTEMISININ] | 0.002 (≈ 0.00708 µM) | > 20 | >10000 | >10000 | –
– | COc1cc([C@H]2O[C@@H](c3cc(OC)c(OC)c(OC)c3)[C@H](C)[C@H]2C)cc(OC)c1OC [EPIGRANDISIN] | 3.34 (≈ 7.72 µM) | 16 (≈ 37 µM) | <2 | 4 | > 10
– | C/C=C/c1cc(OC)c(O[C@H](C)[C@@H](O)c2cc(OC)c(OC)c(OC)c2)c(OC)c1 (relative stereo) [POLYSYPHORIN] | 0.368 (≈ 0.879 µM) | 2 (≈ 4.78 µM) | 5 | 6 | 0.404 (≈ 0.965 µM)
> 10 | COc1cc([C@H]2OC[C@@H]3C(=O)OC[C@@H]32)cc(OC)c1O | – | – | – | – | –
> 10 | CCCCCC1(O)OC(=O)C(C)=C1C (stereo unspecified) | – | – | – | – | –
> 10 | COc1cc([C@@H]2OC[C@@H]3[C@H]2CO[C@H]3c2cc(OC)c(O)c(OC)c2)cc(OC)c1O | – | – | – | – | –
– | C=CCc1cc(OC)c(O[C@H](C)[C@@H](O)c2cc(OC)c(OC)c(OC)c2)c(OC)c1 [RHAPHIDECURSINOL B] | 4.68 (≈ 11.2 µM) | 10 (≈ 23.9 µM) | 1 | 2 | 5.37 (≈ 12.8 µM)
> 10 | CC(=O)/C=C/[C@@]1(O)C(C)=CC(=O)CC1(C)C | – | – | – | – | –
– | COc1cc(O)cc2c1C(=O)OOC(C)CCCCC/C=C/2 (stereo unspecified) [RHAPHIDECURPEROXIN] | 0.42 (≈ 1.37 µM) | 4 (≈ 13.1 µM) | 0.7 | 1 | 0.54 (≈ 1.76 µM)
– | COc1cc([C@@H]2O[C@@H](c3cc(OC)c(OC)c(OC)c3)[C@H](C)[C@H]2C)cc(OC)c1OC [GRANDISIN] | 1.48 (≈ 3.43 µM) | 14 (≈ 32.4 µM) | 7 | 8 | 1.51 (≈ 3.49 µM)
